Drawing on ChEMBL document CHEMBL4406821, “Novel dual inhibitors targeting CDK4 and VEGFR2 synergistically suppressed cancer progression and angiogenesis” (Eur J Med Chem, 2019), this text covers inhibition and IC50 for 27 compounds.

The target of experiment [1] is CDK4/Cyclin D3 (Homo sapiens) (UniProt P11802+P30281). In words: Inhibition of recombinant full length human CDK4/Cyclin D3 using Rb-fragmen as substrate at 1 uM incubated for 40 mins by [gamma-33P]-ATP based radiometric assay relative to control. Format: protein-complex assay. The gist of the method: (§1)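 Kinase panel profiling at 1 μM performed by Eurofins KinaseProfiler; percent inhibition reported as mean of two independent experiments.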

Experiment [2] deals with Vascular endothelial growth factor receptor 2 (Homo sapiens, UniProt P35968). Put plainly: Inhibition of recombinant human VEGFR2 (790 to end residues) using myelin ba as substrate at 1 uM incubated for 40 mins by [gamma-33P]-ATP based radiometric assay relative to control. The gist of the method:
as §1

The subject of a further experiment is HeLa. Put plainly: Antiproliferative activity against human HeLa cells assessed as reduction in cell viability measured after 72 hrs by CCK8 assay. The experiment is classed as functional, cell-based. The gist of the method: (§2)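 Cells were seeded at 3×10³ cells/well and exposed to a range of concentrations or vehicle for 72 h. Viability was read by CCK-8 at 450 nm, with DMSO as blank and five replicates per sample. IC50 was calculated from the dose-response.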
(Formazan colour is commonly taken as a measure of viable cells.)

The next experiment relates to T47D. In words: Antiproliferative activity against human T47D cells assessed as reduction in cell viability measured after 72 hrs by CCK8 assay. Format: functional, cell-based. The gist of the method:
as §2

Vascular endothelial growth factor receptor 2, sequence (P35968 whole entry): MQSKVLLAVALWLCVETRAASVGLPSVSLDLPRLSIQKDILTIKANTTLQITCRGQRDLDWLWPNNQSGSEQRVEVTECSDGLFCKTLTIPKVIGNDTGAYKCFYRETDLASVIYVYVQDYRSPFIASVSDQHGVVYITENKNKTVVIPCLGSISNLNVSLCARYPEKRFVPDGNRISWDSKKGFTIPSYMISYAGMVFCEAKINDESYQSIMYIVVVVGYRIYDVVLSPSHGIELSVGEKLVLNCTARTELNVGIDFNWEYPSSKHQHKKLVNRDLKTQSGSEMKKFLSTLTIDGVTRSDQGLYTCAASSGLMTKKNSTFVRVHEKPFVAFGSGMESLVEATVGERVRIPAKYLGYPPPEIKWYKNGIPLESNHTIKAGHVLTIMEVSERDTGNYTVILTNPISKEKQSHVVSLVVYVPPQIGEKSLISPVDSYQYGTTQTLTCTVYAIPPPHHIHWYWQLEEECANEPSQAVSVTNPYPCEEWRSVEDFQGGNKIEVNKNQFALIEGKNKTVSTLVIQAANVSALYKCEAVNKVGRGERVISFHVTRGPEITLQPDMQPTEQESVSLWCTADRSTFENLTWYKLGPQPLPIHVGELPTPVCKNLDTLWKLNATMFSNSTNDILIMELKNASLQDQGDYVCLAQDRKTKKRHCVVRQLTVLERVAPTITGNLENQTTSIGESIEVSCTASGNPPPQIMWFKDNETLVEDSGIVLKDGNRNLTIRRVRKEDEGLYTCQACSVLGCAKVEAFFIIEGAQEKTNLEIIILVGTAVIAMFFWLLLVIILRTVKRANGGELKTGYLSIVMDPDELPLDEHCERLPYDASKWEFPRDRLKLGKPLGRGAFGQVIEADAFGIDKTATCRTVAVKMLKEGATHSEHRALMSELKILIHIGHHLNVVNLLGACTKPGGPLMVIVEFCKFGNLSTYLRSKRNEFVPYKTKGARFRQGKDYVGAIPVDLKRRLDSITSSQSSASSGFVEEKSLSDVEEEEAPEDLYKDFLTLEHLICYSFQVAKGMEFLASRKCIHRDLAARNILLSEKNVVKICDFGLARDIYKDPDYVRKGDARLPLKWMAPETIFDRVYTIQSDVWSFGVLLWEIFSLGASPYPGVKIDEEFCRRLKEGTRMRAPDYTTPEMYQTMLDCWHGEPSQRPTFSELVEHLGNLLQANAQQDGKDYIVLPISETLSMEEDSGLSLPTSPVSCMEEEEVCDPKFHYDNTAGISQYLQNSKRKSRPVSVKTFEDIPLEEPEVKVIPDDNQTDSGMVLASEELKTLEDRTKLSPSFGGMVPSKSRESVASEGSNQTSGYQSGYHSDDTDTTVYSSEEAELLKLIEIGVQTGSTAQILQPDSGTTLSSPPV

For `Cc1nc2c(F)cc(-c3nc(Nc4ccc(NC(=O)C5(C(=O)Nc6ccc(Cl)cc6)CC5)cc4)ncc3F)cc2n1C(C)C`, the inhibition was determined as 76% in experiment [1] and 74% in experiment [2].
Turning to `Cc1nc2c(F)cc(-c3nc(Nc4ccc(NC(=O)C5(C(=O)Nc6cccc(F)c6)CC5)cc4)ncc3F)cc2n1C(C)C`, the results for the inhibition in experiment [1] and in experiment [2] were 96% and 90%, respectively. Moreover, the results for the IC50 in the experiment on HeLa and in the experiment on T47D were 106 nM and 29.3 nM, respectively.
On to `Cc1nc2c(F)cc(-c3nc(Nc4ccc(NC(=O)C5(C(=O)Nc6cccc(Br)c6)CC5)cc4)ncc3F)cc2n1C(C)C`, for which the inhibition was 83% in experiment [1] and 90% in experiment [2].
Regarding `CC(C)n1nnc2ccc(-c3nc(Nc4ccc(NC(=O)C5(C(=O)Nc6cccc(Cl)c6)CC5)cc4)ncc3F)cc21`, the inhibition in experiment [1] was determined as 50%; in experiment [2], 60%.
The corresponding values for `CC(C)n1nnc2ccc(-c3nc(Nc4ccc(NC(=O)C5(C(=O)Nc6cccc(Br)c6)CC5)cc4)ncc3F)cc21` are 34% and 55%.
For `CC(C)n1nnc2ccc(-c3nc(Nc4ccc(NC(=O)C5(C(=O)Nc6ccc(Cl)cc6)CC5)cc4)ncc3F)cc21`, in that order: 21% and 59%.
Turning to `Cc1nc2c(F)cc(-c3nc(Nc4ccc(NC(=O)C5(C(=O)Nc6ccc(Br)cc6)CC5)cc4)ncc3F)cc2n1C(C)C`, the inhibition stood at 90% in experiment [1] and 91% in experiment [2]. The IC50 with HeLa was 597 nM; in the experiment with T47D it was 120 nM.
On to `Cc1nc2c(F)cc(-c3nc(Nc4ccc(NC(=O)C5(C(=O)Nc6ccc(C(F)(F)F)cc6)CC5)cc4)ncc3F)cc2n1C(C)C`, for which the inhibition in experiment [1] came out at 74%; in experiment [2], 80%.
For the compound `CC(C)n1nnc2ccc(-c3nc(Nc4ccc(NC(=O)C5(C(=O)Nc6ccc(Cl)c(C(F)(F)F)c6)CC5)cc4)ncc3F)cc21`, the results for the inhibition in experiment [1] and in experiment [2] were 8% and 41%, respectively.
Consider `Cc1nc2c(F)cc(-c3nc(Nc4ccc(NC(=O)C5(C(=O)Nc6ccc(F)cc6)CC5)cc4)ncc3F)cc2n1C(C)C`, for which the figures for the inhibition in experiment [1] and in experiment [2] were 98% and 91%, respectively. Moreover, the IC50 with HeLa amounted to 191 nM; in the experiment with T47D it was 25.5 nM.
Take `Cc1nc2c(F)cc(-c3nc(Nc4ccc(NC(=O)C5(C(=O)Nc6ccc(Cl)c(C(F)(F)F)c6)CC5)cc4)ncc3F)cc2n1C(C)C`: the inhibition in experiment [1] was determined as 34%; in experiment [2], 68%.
In the case of `Cc1nc2c(F)cc(-c3nc(Nc4ccc(CNC(=O)C5(C(=O)Nc6ccc(Br)cc6)CC5)cc4)ncc3F)cc2n1C(C)C`, the inhibition was 93% in experiment [1] and 90% in experiment [2]. Also, the figures for the IC50 with HeLa and with T47D were 330 nM and 109 nM, respectively.
As to `CC(C)n1nnc2ccc(-c3nc(Nc4ccc(NC(=O)C5(C(=O)Nc6cccc(F)c6)CC5)cc4)ncc3F)cc21`, the results for the inhibition in experiment [1] and in experiment [2] were 79% and 69%, respectively.
The corresponding values for `Cc1nc2c(F)cc(-c3nc(Nc4ccc(NC(=O)C5(C(=O)Nc6cccc(C(F)(F)F)c6)CC5)cc4)ncc3F)cc2n1C(C)C` are 31% and 80%.
The corresponding values for `Cc1ccc(NC(=O)C2(C(=O)Nc3ccc(Nc4ncc(F)c(-c5ccc6nnn(C(C)C)c6c5)n4)cc3)CC2)cc1` are 81% and 78%.
The corresponding values for `Cc1nc2c(F)cc(-c3nc(Nc4ccc(CNC(=O)C5(C(=O)Nc6ccc(Cl)c(C(F)(F)F)c6)CC5)cc4)ncc3F)cc2n1C(C)C` are 51% and 57%.
In the case of `CN(C)C(=O)c1cc2cnc(Nc3ccc(NC(=O)C4(C(=O)Nc5ccc(F)cc5)CC4)cc3)nc2n1C1CCCC1`, the inhibition in experiment [2] was 0%.
`Cc1nc2c(F)cc(-c3nc(Nc4ccc(NC(=O)C5(C(=O)Nc6cccc(Cl)c6)CC5)cc4)ncc3F)cc2n1C(C)C`: the inhibition in experiment [1] was 74%; in experiment [2], 90%.
For `CC(C)n1nnc2ccc(-c3nc(Nc4ccc(NC(=O)C5(C(=O)Nc6ccc(Br)cc6)CC5)cc4)ncc3F)cc21`, in that order: 24% and 52%.
For `Cc1nc2c(F)cc(-c3nc(Nc4ccc(CNC(=O)C5(C(=O)Nc6ccc(C(F)(F)F)cc6)CC5)cc4)ncc3F)cc2n1C(C)C`, in that order: 37% and 74%.
With `Cc1ccc(NC(=O)C2(C(=O)NCc3ccc(Nc4ncc(F)c(-c5cc(F)c6nc(C)n(C(C)C)c6c5)n4)cc3)CC2)cc1`, the inhibition in experiment [1] was found to be 97%; in experiment [2], 95%. Besides, the half-inhibitory concentration (IC50) was 252 nM in the experiment on HeLa and 771 nM in the experiment on T47D.
As to `CC(C)n1nnc2ccc(-c3nc(Nc4ccc(NC(=O)C5(C(=O)Nc6cccc(C(F)(F)F)c6)CC5)cc4)ncc3F)cc21`, the inhibition in experiment [1] came out at 13%; in experiment [2] it was 46%.
For `CC(C)n1nnc2ccc(-c3nc(Nc4ccc(NC(=O)C5(C(=O)Nc6ccc(C(F)(F)F)cc6)CC5)cc4)ncc3F)cc21`, in that order: 31% and 56%.
The corresponding values for `Cc1cccc(NC(=O)C2(C(=O)Nc3ccc(Nc4ncc(F)c(-c5ccc6nnn(C(C)C)c6c5)n4)cc3)CC2)c1` are 75% and 73%.
For `Cc1nc2c(F)cc(-c3nc(Nc4ccc(CNC(=O)C5(C(=O)Nc6ccc(Cl)cc6)CC5)cc4)ncc3F)cc2n1C(C)C`, in that order: 88% and 91%.
Consider `CC(C)n1nnc2ccc(-c3nc(Nc4ccc(NC(=O)C5(C(=O)Nc6ccc(F)cc6)CC5)cc4)ncc3F)cc21`, for which the inhibition in experiment [1] was found to be 69%; in experiment [2], 84%.
For `Cc1cccc(NC(=O)C2(C(=O)Nc3ccc(Nc4ncc(F)c(-c5cc(F)c6nc(C)n(C(C)C)c6c5)n4)cc3)CC2)c1`, the inhibition was 97% in experiment [1] and 95% in experiment [2]. Besides, the IC50 was 178 nM in the experiment with HeLa and 202 nM in the experiment with T47D.

As a reminder, the inhibition is the percentage by which the read-out fell short of the control. As usually defined, the IC50 is the concentration that gives 50% inhibition.
